Reference: ChEMBL document CHEMBL4715736, “Identification of anticancer agents based on the thieno[2,3-b]pyridine and 1H-pyrazole molecular scaffolds” (2016)

Tested on: SNB-19
Assay: Growth inhibition of human SNB-19 cells assessed as cell growth at 0.1 uM incubated for 48 hrs by sulforhodamine B assay relative to control
Type: functional
Settings: read-out: Activity

SMILES | growth at 0.1 µM
Cc1cccc(NC(=O)c2sc3nc4c(cc3c2N)C(=O)CCC4)c1 | 76%

Tested on: OVCAR-3
Assay: Growth inhibition of human OVCAR-3 cells assessed as cell growth at 100 uM incubated for 48 hrs by sulforhodamine B assay relative to control
Type: functional
Settings: read-out: Activity

SMILES | growth at 100 µM
Cc1cccc(NC(=O)c2sc3nc4c(cc3c2N)C(=O)CCC4)c1 | -23%

Tested on: A549
Assay: Growth inhibition of human A549/ATCC cells assessed as cell growth at 100 uM incubated for 48 hrs by sulforhodamine B assay relative to control
Type: functional
Settings: read-out: Activity
How it was run: (§1)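 NCI Developmental Therapeutics Program NCI60 panel. Compounds that were active in the 10 µM one-dose screen went on to dose–response testing. Growth at each concentration is expressed relative to untreated control (100%). GI50 (concentration giving 50% of maximal inhibition of proliferation) and TGI (concentration giving total growth inhibition) were derived from the curves.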

SMILES | growth at 100 µM
Cc1cccc(NC(=O)c2sc3nc4c(cc3c2N)C(=O)CCC4)c1 | 19%

Tested on: RPMI-8226
Assay: Growth inhibition of human RPMI-8226 cells assessed as cell growth at 100 uM incubated for 48 hrs by sulforhodamine B assay relative to control
Type: functional
Settings: read-out: Activity

SMILES | growth at 100 µM
Cc1cccc(NC(=O)c2sc3nc4c(cc3c2N)C(=O)CCC4)c1 | 21%

Tested on: NCI-H522
Assay: Growth inhibition of human NCI-H522 cells assessed as cell growth at 1 uM incubated for 48 hrs by sulforhodamine B assay relative to control
Type: functional
Settings: read-out: Activity

SMILES | growth at 1 µM
Cc1cccc(NC(=O)c2sc3nc4c(cc3c2N)C(=O)CCC4)c1 | -35%

Tested on: BT-549
Assay: Growth inhibition of human BT-549 cells assessed as cell growth at 1 uM incubated for 48 hrs by sulforhodamine B assay relative to control
Type: functional
Settings: read-out: Activity

SMILES | growth at 1 µM
Cc1cccc(NC(=O)c2sc3nc4c(cc3c2N)C(=O)CCC4)c1 | 46%

Tested on: SF-268
Assay: Growth inhibition of human SF-268 cells assessed as cell growth at 100 uM incubated for 48 hrs by sulforhodamine B assay relative to control
Type: functional
Settings: read-out: Activity

SMILES | growth at 100 µM
Cc1cccc(NC(=O)c2sc3nc4c(cc3c2N)C(=O)CCC4)c1 | -12%

Tested on: SNB-75
Assay: Growth inhibition of human SNB-75 cells assessed as cell growth at 0.01 uM incubated for 48 hrs by sulforhodamine B assay relative to control
Type: functional
Settings: read-out: Activity

SMILES | growth at 0.01 µM
Cc1cccc(NC(=O)c2sc3nc4c(cc3c2N)C(=O)CCC4)c1 | 80%

Tested on: COLO 205
Assay: Growth inhibition of human COLO 205 cells assessed as cell growth at 1 uM incubated for 48 hrs by sulforhodamine B assay relative to control
Type: functional
Settings: read-out: Activity
How it was run: as §1

SMILES | growth at 1 µM
Cc1cccc(NC(=O)c2sc3nc4c(cc3c2N)C(=O)CCC4)c1 | -17%

Tested on: MDA-MB-468
Assay: Growth inhibition of human MDA-MB-468 cells incubated for 48 hrs by sulforhodamine B assay
Type: functional
Settings: not given
How it was run: (§2)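 NCI60 panel at the NCI Developmental Therapeutics Program. Only compounds active in the 10 µM screen went to dose-response testing. GI50, the concentration giving 50% of maximal inhibition of proliferation, and TGI, the concentration giving total growth inhibition, were derived from the dose-response curves.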

SMILES | GI50
Cc1cccc(NC(=O)c2sc3nc4c(cc3c2N)C(=O)CCC4)c1 | 0.143 µM

Same assay, conditions: read-out: LC50 (the source's name)

SMILES | CC50
Cc1cccc(NC(=O)c2sc3nc4c(cc3c2N)C(=O)CCC4)c1 | > 100 µM

Tested on: HCT-116
Assay: Growth inhibition of human HCT-116 cells incubated for 48 hrs by sulforhodamine B assay
Type: functional
Settings: not given
How it was run: as §2

SMILES | GI50 | LC50 (concentration killing 50% of cells) | TGI
Cc1cccc(NC(=O)c2sc3nc4c(cc3c2N)C(=O)CCC4)c1 | 0.28 µM | > 100 µM | > 100 µM

Tested on: A498
Assay: Growth inhibition of human A498 cells incubated for 48 hrs by sulforhodamine B assay
Type: functional
Settings: not given
How it was run: as §1

SMILES | GI50 | TGI
Cc1cccc(NC(=O)c2sc3nc4c(cc3c2N)C(=O)CCC4)c1 | 0.139 µM | 0.701 µM

Same assay, conditions: read-out: LC50 (the source's name)

SMILES | CC50
Cc1cccc(NC(=O)c2sc3nc4c(cc3c2N)C(=O)CCC4)c1 | > 100 µM

Tested on: MDA-MB-468
Assay: Growth inhibition of human MDA-MB-468 cells assessed as cell growth at 0.1 uM incubated for 48 hrs by sulforhodamine B assay relative to control
Type: functional
Settings: read-out: Activity

SMILES | growth at 0.1 µM
Cc1cccc(NC(=O)c2sc3nc4c(cc3c2N)C(=O)CCC4)c1 | 45%

Tested on: OVCAR-4
Assay: Growth inhibition of human OVCAR-4 cells assessed as cell growth at 1 uM incubated for 48 hrs by sulforhodamine B assay relative to control
Type: functional
Settings: read-out: Activity

SMILES | growth at 1 µM
Cc1cccc(NC(=O)c2sc3nc4c(cc3c2N)C(=O)CCC4)c1 | 44%

Tested on: DU-145
Assay: Growth inhibition of human DU-145 cells incubated for 48 hrs by sulforhodamine B assay
Type: functional
Settings: not given
How it was run: as §1

SMILES | GI50 | TGI
Cc1cccc(NC(=O)c2sc3nc4c(cc3c2N)C(=O)CCC4)c1 | 0.285 µM | ≥ 100 µM

Same assay, conditions: read-out: LC50 (the source's name)

SMILES | CC50
Cc1cccc(NC(=O)c2sc3nc4c(cc3c2N)C(=O)CCC4)c1 | ≥ 100 µM

Tested on: UO-31
Assay: Growth inhibition of human UO-31 cells assessed as cell growth at 100 uM incubated for 48 hrs by sulforhodamine B assay relative to control
Type: functional
Settings: read-out: Activity

SMILES | growth at 100 µM
Cc1cccc(NC(=O)c2sc3nc4c(cc3c2N)C(=O)CCC4)c1 | -23%

Tested on: K562
Assay: Growth inhibition of human K562 cells assessed as cell growth at 100 uM incubated for 48 hrs by sulforhodamine B assay relative to control
Type: functional
Settings: read-out: Activity

SMILES | growth at 100 µM
Cc1cccc(NC(=O)c2sc3nc4c(cc3c2N)C(=O)CCC4)c1 | 17%

Tested on: UACC-62
Assay: Growth inhibition of human UACC-62 cells assessed as cell growth at 1 uM incubated for 48 hrs by sulforhodamine B assay relative to control
Type: functional
Settings: read-out: Activity

SMILES | growth at 1 µM
Cc1cccc(NC(=O)c2sc3nc4c(cc3c2N)C(=O)CCC4)c1 | 29%

Tested on: SK-OV-3
Assay: Growth inhibition of human SK-OV-3 cells assessed as cell growth at 100 uM incubated for 48 hrs by sulforhodamine B assay relative to control
Type: functional
Settings: read-out: Activity

SMILES | growth at 100 µM
Cc1cccc(NC(=O)c2sc3nc4c(cc3c2N)C(=O)CCC4)c1 | -16%

Tested on: SW-620
Assay: Growth inhibition of human SW-620 cells incubated for 48 hrs by sulforhodamine B assay
Type: functional
Settings: not given
How it was run: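 NCI DTP 60-line human tumour panel. Dose-response curves were run only for ligands active in the initial 10 µM screen. GI50 (concentration giving 50% of maximal inhibition of proliferation) and TGI (concentration giving total growth inhibition) were derived from these curves.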

SMILES | GI50 | LC50 (concentration killing 50% of cells) | TGI
Cc1cccc(NC(=O)c2sc3nc4c(cc3c2N)C(=O)CCC4)c1 | 0.193 µM | > 100 µM | ≥ 100 µM

Tested on: CCRF-CEM
Assay: Growth inhibition of human CCRF-CEM cells incubated for 48 hrs by sulforhodamine B assay
Type: functional
Settings: not given
How it was run: as §1

SMILES | LC50 | TGI
Cc1cccc(NC(=O)c2sc3nc4c(cc3c2N)C(=O)CCC4)c1 | > 100 µM | > 100 µM

Tested on: TK-10
Assay: Growth inhibition of human TK-10 cells assessed as cell growth at 1 uM incubated for 48 hrs by sulforhodamine B assay relative to control
Type: functional
Settings: read-out: Activity

SMILES | growth at 1 µM
Cc1cccc(NC(=O)c2sc3nc4c(cc3c2N)C(=O)CCC4)c1 | 45%

Tested on: NCI-H226
Assay: Growth inhibition of human NCI-H226 cells assessed as cell growth at 0.1 uM incubated for 48 hrs by sulforhodamine B assay relative to control
Type: functional
Settings: read-out: Activity

SMILES | growth at 0.1 µM
Cc1cccc(NC(=O)c2sc3nc4c(cc3c2N)C(=O)CCC4)c1 | 94%

Tested on: SK-MEL-5
Assay: Growth inhibition of human SK-MEL-5 cells assessed as cell growth at 0.01 uM incubated for 48 hrs by sulforhodamine B assay relative to control
Type: functional
Settings: read-out: Activity

SMILES | growth at 0.01 µM
Cc1cccc(NC(=O)c2sc3nc4c(cc3c2N)C(=O)CCC4)c1 | 97%

Tested on: SF-295
Assay: Growth inhibition of human SF-295 cells assessed as cell growth at 0.1 uM incubated for 48 hrs by sulforhodamine B assay relative to control
Type: functional
Settings: read-out: Activity

SMILES | growth at 0.1 µM
Cc1cccc(NC(=O)c2sc3nc4c(cc3c2N)C(=O)CCC4)c1 | 60%

Tested on: OVCAR-3
Assay: Growth inhibition of human OVCAR-3 cells assessed as cell growth at 0.1 uM incubated for 48 hrs by sulforhodamine B assay relative to control
Type: functional
Settings: read-out: Activity

SMILES | growth at 0.1 µM
Cc1cccc(NC(=O)c2sc3nc4c(cc3c2N)C(=O)CCC4)c1 | 81%

Tested on: MCF7
Assay: Growth inhibition of human MCF7 cells assessed as cell growth at 1 uM incubated for 48 hrs by sulforhodamine B assay relative to control
Type: functional
Settings: read-out: Activity

SMILES | growth at 1 µM
Cc1cccc(NC(=O)c2sc3nc4c(cc3c2N)C(=O)CCC4)c1 | 18%

Tested on: ACHN
Assay: Growth inhibition of human ACHN cells assessed as cell growth at 100 uM incubated for 48 hrs by sulforhodamine B assay relative to control
Type: functional
Settings: read-out: Activity

SMILES | growth at 100 µM
Cc1cccc(NC(=O)c2sc3nc4c(cc3c2N)C(=O)CCC4)c1 | -21%

Tested on: SF-539
Assay: Growth inhibition of human SF-539 cells assessed as cell growth at 100 uM incubated for 48 hrs by sulforhodamine B assay relative to control
Type: functional
Settings: read-out: Activity

SMILES | growth at 100 µM
Cc1cccc(NC(=O)c2sc3nc4c(cc3c2N)C(=O)CCC4)c1 | -25%

Tested on: MDA-MB-231
Assay: Growth inhibition of human MDA-MB-231 cells assessed as cell growth at 100 uM incubated for 48 hrs by sulforhodamine B assay relative to control
Type: functional
Settings: read-out: Activity

SMILES | growth at 100 µM
Cc1cccc(NC(=O)c2sc3nc4c(cc3c2N)C(=O)CCC4)c1 | 21%

Tested on: SNB-19
Assay: Growth inhibition of human SNB-19 cells assessed as cell growth at 1 uM incubated for 48 hrs by sulforhodamine B assay relative to control
Type: functional
Settings: read-out: Activity

SMILES | growth at 1 µM
Cc1cccc(NC(=O)c2sc3nc4c(cc3c2N)C(=O)CCC4)c1 | 33%

Tested on: HCC 2998
Assay: Growth inhibition of human HCC 2998 cells assessed as cell growth at 1 uM incubated for 48 hrs by sulforhodamine B assay relative to control
Type: functional
Settings: read-out: Activity
How it was run: as §1

SMILES | growth at 1 µM
Cc1cccc(NC(=O)c2sc3nc4c(cc3c2N)C(=O)CCC4)c1 | 28%

Tested on: HOP-62
Assay: Growth inhibition of human HOP-62 cells assessed as cell growth at 100 uM incubated for 48 hrs by sulforhodamine B assay relative to control
Type: functional
Settings: read-out: Activity

SMILES | growth at 100 µM
Cc1cccc(NC(=O)c2sc3nc4c(cc3c2N)C(=O)CCC4)c1 | 1%

Tested on: HOP-92
Assay: Growth inhibition of human HOP-92 cells assessed as cell growth at 1 uM incubated for 48 hrs by sulforhodamine B assay relative to control
Type: functional
Settings: read-out: Activity

SMILES | growth at 1 µM
Cc1cccc(NC(=O)c2sc3nc4c(cc3c2N)C(=O)CCC4)c1 | 50%

Tested on: SK-MEL-28
Assay: Growth inhibition of human SK-MEL-28 cells assessed as cell growth at 0.1 uM incubated for 48 hrs by sulforhodamine B assay relative to control
Type: functional
Settings: read-out: Activity

SMILES | growth at 0.1 µM
Cc1cccc(NC(=O)c2sc3nc4c(cc3c2N)C(=O)CCC4)c1 | 66%
